Laboratory results published in PMC10439066 (Drugs in R&D, 2023).

Assays:
recombinant human AKR1C1 = target: T1, recombinant human AKR1C1 (Homo sapiens, UniProt Q04828); assay: Related enzyme screen; assay type: biochemical; conditions: preclinical screen
T1 sequence (Q04828 1-323): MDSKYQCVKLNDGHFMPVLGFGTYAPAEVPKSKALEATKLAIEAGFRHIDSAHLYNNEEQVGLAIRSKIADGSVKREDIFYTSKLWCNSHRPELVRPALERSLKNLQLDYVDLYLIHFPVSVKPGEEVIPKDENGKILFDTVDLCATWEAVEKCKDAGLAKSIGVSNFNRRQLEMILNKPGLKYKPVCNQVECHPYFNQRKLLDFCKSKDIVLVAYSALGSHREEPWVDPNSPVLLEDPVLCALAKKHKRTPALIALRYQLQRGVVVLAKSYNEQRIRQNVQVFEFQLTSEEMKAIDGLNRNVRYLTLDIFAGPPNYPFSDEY

BSEP (vesicle assay) = BSEP (vesicle assay) (Homo sapiens, UniProt O95342); assay: Transporter inhibition, vesicle assay; assay type: in vitro ADME; conditions: read-out: Inhibition characteristics in vitro IC50
BSEP (vesicle assay), sequence (O95342 whole entry): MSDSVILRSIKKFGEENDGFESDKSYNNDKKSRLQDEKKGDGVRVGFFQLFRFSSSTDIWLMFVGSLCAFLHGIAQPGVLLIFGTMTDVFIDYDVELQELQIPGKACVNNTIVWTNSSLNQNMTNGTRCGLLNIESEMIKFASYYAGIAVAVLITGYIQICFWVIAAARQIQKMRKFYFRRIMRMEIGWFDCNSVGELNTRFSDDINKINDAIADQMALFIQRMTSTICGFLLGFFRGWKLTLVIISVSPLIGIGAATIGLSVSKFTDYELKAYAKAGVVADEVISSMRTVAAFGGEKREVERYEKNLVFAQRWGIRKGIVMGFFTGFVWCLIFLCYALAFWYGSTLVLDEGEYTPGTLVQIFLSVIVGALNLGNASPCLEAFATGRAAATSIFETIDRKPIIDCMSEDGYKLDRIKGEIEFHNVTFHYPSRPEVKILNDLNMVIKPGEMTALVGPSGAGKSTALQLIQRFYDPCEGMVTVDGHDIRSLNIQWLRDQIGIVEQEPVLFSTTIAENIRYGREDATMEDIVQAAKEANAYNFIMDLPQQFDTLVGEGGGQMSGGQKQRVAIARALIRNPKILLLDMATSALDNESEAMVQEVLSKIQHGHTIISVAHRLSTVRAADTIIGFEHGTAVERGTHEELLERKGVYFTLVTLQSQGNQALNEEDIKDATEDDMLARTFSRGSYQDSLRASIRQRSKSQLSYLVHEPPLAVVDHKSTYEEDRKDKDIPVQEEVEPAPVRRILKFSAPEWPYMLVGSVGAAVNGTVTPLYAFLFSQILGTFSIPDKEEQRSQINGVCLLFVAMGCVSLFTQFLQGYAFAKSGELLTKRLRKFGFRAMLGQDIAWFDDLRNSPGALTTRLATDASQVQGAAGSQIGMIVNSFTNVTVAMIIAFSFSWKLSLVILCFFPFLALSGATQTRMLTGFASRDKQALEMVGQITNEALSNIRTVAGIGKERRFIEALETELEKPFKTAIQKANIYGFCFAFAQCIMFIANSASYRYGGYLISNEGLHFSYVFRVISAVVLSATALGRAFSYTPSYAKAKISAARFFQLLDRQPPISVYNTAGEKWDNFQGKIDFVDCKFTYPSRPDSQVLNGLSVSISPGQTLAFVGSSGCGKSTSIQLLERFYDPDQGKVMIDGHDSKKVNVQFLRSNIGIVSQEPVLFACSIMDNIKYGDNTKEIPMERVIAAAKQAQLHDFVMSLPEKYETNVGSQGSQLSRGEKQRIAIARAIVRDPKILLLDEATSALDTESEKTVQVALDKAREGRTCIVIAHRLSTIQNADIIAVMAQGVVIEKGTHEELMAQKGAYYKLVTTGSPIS

androgen receptor = conditions: cited from earlier work
female monkeys = assay: Repeat-dose in vivo toxicity study, monkey; set-up: species or system cynomolgus macaque monkeys (Macaca fascicularis); conditions: cynomolgus monkey
estrogen receptor = conditions: cited from earlier work
[1] = tested on: adult premenopausal women with endometriosis-related pain symptoms; assay: AKRENDO1 phase IIa trial, adverse events; assay type: in vivo, human
Method in brief: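 Randomized, placebo-controlled phase IIa trial in women ≥18 years with surgically or imaging-confirmed endometriosis who met defined pain criteria. Oral dosing: 3 mg OD, 10 mg OD, 30 mg OD, 30 mg BID, 60 mg BID, or placebo for 12 weeks. Visits at days 10, 28, 56 and 84 (±4 d), plus follow-up 2 weeks after end of treatment. Incidence of AEs, SAEs and TEAEs recorded.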

female rats = assay: Repeat-dose in vivo toxicity study, rat; set-up: species or system Wistar strain); conditions: up to highest tested dose of 70 mg/kg, 13 weeks, Bayer data on file
[2] = tested on: 134 human targets including G protein-coupled and nuclear receptors, ion channels, transporters, and enzymes; assay: Specificity panel

CN(CCC(=O)O)C(=O)c1ccc2c(c1)CC[C@@H]1[C@@H]2CC[C@]2(C)C(c3cncc(F)c3)=CC[C@@H]12 [BAY1128688]
activity against related enzyme (recombinant human AKR1C1): no relevant activity
IC50 (BSEP (vesicle assay)): 3.6 µM
agonism or antagonism (androgen receptor): no relevant agonism or antagonism
Increase in liver transaminases in animal toxicology study (female monkeys): Not observed in cynomolgus monkey animal toxicology study with BAY1128688
Isolated increase in serum bilirubin in animal toxicology study (female monkeys): Observed in cynomolgus monkey animal toxicology study with BAY1128688
agonism or antagonism (estrogen receptor): no relevant agonism or antagonism
Any AE ([1]; 3 mg OD n = 11): 8 (72.7) Number (%)
Any SAE ([1]; 3 mg OD n = 11): 1 (9.1) Number (%)
Any TEAE ([1]; 3 mg OD n = 11): 5 (45.5) Number (%)
Any TESAE ([1]; 3 mg OD n = 11): 1 (9.1) Number (%)
Discontinuation due to TEAE ([1]; 3 mg OD n = 11): 0 Number (%)
Discontinuation due to TESAE ([1]; 3 mg OD n = 11): 0 Number (%)
Procedure-related TEAE ([1]; 3 mg OD n = 11): 0 Number (%)
SAE related to procedure ([1]; 3 mg OD n = 11): 0 Number (%)
Study-drug-related SAE ([1]; 3 mg OD n = 11): 0 Number (%)
Study-drug-related TEAE ([1]; 3 mg OD n = 11): 4 (36.4) Number (%)
participants with TEAEs ([1]; 10 mg OD): 32.3%
participants with study-drug-related TEAEs ([1]; 10 mg OD): 9.7%
Any AE ([1]; 10 mg OD n = 31): 16 (51.6) Number (%)
Any SAE ([1]; 10 mg OD n = 31): 0 Number (%)
Any TEAE ([1]; 10 mg OD n = 31): 10 (32.3) Number (%)
Any TESAE ([1]; 10 mg OD n = 31): 0 Number (%)
Discontinuation due to TEAE ([1]; 10 mg OD n = 31): 1 (3.2) Number (%)
Discontinuation due to TESAE ([1]; 10 mg OD n = 31): 0 Number (%)
Procedure-related TEAE ([1]; 10 mg OD n = 31): 0 Number (%)
SAE related to procedure ([1]; 10 mg OD n = 31): 0 Number (%)
Study-drug-related SAE ([1]; 10 mg OD n = 31): 0 Number (%)
Study-drug-related TEAE ([1]; 10 mg OD n = 31): 3 (9.7) Number (%)
Any AE ([1]; 30 mg BID n = 11): 7 (63.6) Number (%)
Any SAE ([1]; 30 mg BID n = 11): 0 Number (%)
Any TEAE ([1]; 30 mg BID n = 11): 6 (54.5) Number (%)
Any TESAE ([1]; 30 mg BID n = 11): 0 Number (%)
Discontinuation due to TEAE ([1]; 30 mg BID n = 11): 2 (18.2) Number (%)
Discontinuation due to TESAE ([1]; 30 mg BID n = 11): 0 Number (%)
Procedure-related TEAE ([1]; 30 mg BID n = 11): 0 Number (%)
SAE related to procedure ([1]; 30 mg BID n = 11): 0 Number (%)
Study-drug-related SAE ([1]; 30 mg BID n = 11): 0 Number (%)
Study-drug-related TEAE ([1]; 30 mg BID n = 11): 2 (18.2) Number (%)
participants with TEAEs ([1]; 30 mg OD): 90.0%
Any AE ([1]; 30 mg OD n = 10): 9 (90.0) Number (%)
Any SAE ([1]; 30 mg OD n = 10): 2 (20.0) Number (%)
Any TEAE ([1]; 30 mg OD n = 10): 9 (90.0) Number (%)
Any TESAE ([1]; 30 mg OD n = 10): 2 (20.0) Number (%)
Discontinuation due to TEAE ([1]; 30 mg OD n = 10): 0 Number (%)
Discontinuation due to TESAE ([1]; 30 mg OD n = 10): 0 Number (%)
Procedure-related TEAE ([1]; 30 mg OD n = 10): 0 Number (%)
SAE related to procedure ([1]; 30 mg OD n = 10): 0 Number (%)
Study-drug-related SAE ([1]; 30 mg OD n = 10): 1 (10.0) Number (%)
Study-drug-related TEAE ([1]; 30 mg OD n = 10): 4 (40.0) Number (%)
participants with study-drug-related TEAEs ([1]; 60 mg BID): 51.9%
Any AE ([1]; 60 mg BID n = 27): 23 (85.2) Number (%)
Any SAE ([1]; 60 mg BID n = 27): 1 (3.7) Number (%)
Any TEAE ([1]; 60 mg BID n = 27): 21 (77.8) Number (%)
Any TESAE ([1]; 60 mg BID n = 27): 1 (3.7) Number (%)
Discontinuation due to TEAE ([1]; 60 mg BID n = 27): 3 (11.1) Number (%)
Discontinuation due to TESAE ([1]; 60 mg BID n = 27): 0 Number (%)
Procedure-related TEAE ([1]; 60 mg BID n = 27): 2 (7.4) Number (%)
SAE related to procedure ([1]; 60 mg BID n = 27): 0 Number (%)
Study-drug-related SAE ([1]; 60 mg BID n = 27): 1 (3.7) Number (%)
Study-drug-related TEAE ([1]; 60 mg BID n = 27): 14 (51.9) Number (%)
hepatotoxicity (female rats): No hepatotoxicity was observed
interactions in specificity panel [2]: no relevant interactions
